According to ChEMBL document CHEMBL4732237, “Discovery of 4-alkoxy-2-aryl-6,7-dimethoxyquinolines as a new class of topoisomerase I inhibitors endowed with potent in vitro anticancer activity” (2021):

Each compound was assayed on SK-OV-3 (assay: Growth inhibition of human SK-OV-3 cells incubated for 48 hrs by sulforhodamine B assay).
Format: functional
In short: (§1)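 NCI five-dose screen (0.01–100 µM; five concentrations plus control). Cells grown in RPMI 1640/5% FBS/2 mM L-glutamine and preincubated 24 h, with time-zero plates TCA-fixed. Drug exposure 48 h at 37 °C, followed by SRB protein staining and reading at 515 nm. GI50 is the concentration at [(Ti-Tz)/(C-Tz)]×100 = 50.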

Row | Structure (SMILES) | GI50 [nM]
1 | COc1cc2nc(-c3ccc(C(F)(F)F)cc3)cc(OCCCN3CCCC3)c2cc1OC | 2550

These compounds were tested on 786-0 (assay: Growth inhibition of human 786-0 cells incubated for 48 hrs by sulforhodamine B assay).
Format: functional
In short: (§2)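 NCI five-dose screen covering 0.01–100 µM, prepared as 10-fold or ½-log dilutions from DMSO stock. Cells in RPMI 1640 with 5% FBS were exposed for 48 h at 37 °C after 24 h preincubation. Adherent cells were fixed with TCA (final 10%) and suspension cells were settled before fixing. Stain was SRB, read at 515 nm. GI50 = 50% reduction in net protein increase versus control, with Tz taken at drug addition.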

Row | Structure (SMILES) | GI50 [nM]
2 | COc1cc2nc(-c3ccc(C(F)(F)F)cc3)cc(OCCCN3CCCC3)c2cc1OC | 2130

The compounds below were run on U-251 (assay: Growth inhibition of human U-251 cells incubated for 48 hrs by sulforhodamine B assay).
Format: functional
In short: (§3)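 NCI five-dose assay, with drug stocks in DMSO diluted in medium to five concentrations (10-fold or ½-log series). Cells in RPMI 1640/5% FBS were pre-incubated 24 h, and time-zero plates were TCA-fixed at drug addition. After 48 h at 37 °C, cells were TCA-fixed, SRB-stained and read at 515 nm. GI50 is from [(Ti-Tz)/(C-Tz)]×100 = 50, TGI from Ti = Tz, and LC50 from [(Ti-Tz)/Tz]×100 = -50.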

Row | Structure (SMILES) | GI50 [nM]
3 | COc1cc2nc(-c3ccc(C(F)(F)F)cc3)cc(OCCCN3CCCC3)c2cc1OC | 1050

The compounds below were run on COLO 205 (assay: Growth inhibition of human COLO 205 cells incubated for 48 hrs by sulforhodamine B assay).
Format: functional
In short: as §2

Row | Structure (SMILES) | GI50 [nM]
4 | COc1cc2nc(-c3ccc(C(F)(F)F)cc3)cc(OCCCN3CCCC3)c2cc1OC | 401

The compounds below were run on SNB-19 (assay: Growth inhibition of human SNB-19 cells incubated for 48 hrs by sulforhodamine B assay).
Format: functional
In short: as §1

Row | Structure (SMILES) | GI50 [nM]
5 | COc1cc2nc(-c3ccc(C(F)(F)F)cc3)cc(OCCCN3CCCC3)c2cc1OC | 2770

The compounds below were run on BT-549 (assay: Growth inhibition of human BT-549 cells incubated for 48 hrs by sulforhodamine B assay).
Format: functional
In short: as §2

Row | Structure (SMILES) | GI50 [nM]
6 | COc1cc2nc(-c3ccc(C(F)(F)F)cc3)cc(OCCCN3CCCC3)c2cc1OC | 1990

What follows are compounds tested on SN12C (assay: Growth inhibition of human SN12C cells incubated for 48 hrs by sulforhodamine B assay).
Format: functional
In short: as §1

Row | Structure (SMILES) | GI50 [nM]
7 | COc1cc2nc(-c3ccc(C(F)(F)F)cc3)cc(OCCCN3CCCC3)c2cc1OC | 673

The compounds below were run on SW-620 (assay: Growth inhibition of human SW-620 cells incubated for 48 hrs by sulforhodamine B assay).
Format: functional
In short: as §3

Row | Structure (SMILES) | GI50 [nM]
8 | COc1cc2nc(-c3ccc(C(F)(F)F)cc3)cc(OCCCN3CCCC3)c2cc1OC | 1620

These compounds were tested on PC-3 (assay: Growth inhibition of human PC-3 cells incubated for 48 hrs by sulforhodamine B assay).
Format: functional
In short: as §1

Row | Structure (SMILES) | GI50 [nM]
9 | COc1cc2nc(-c3ccc(C(F)(F)F)cc3)cc(OCCCN3CCCC3)c2cc1OC | 1070

The compounds below were run on SNB-75 (assay: Growth inhibition of human SNB-75 cells incubated for 48 hrs by sulforhodamine B assay).
Format: functional
In short: as §1

Row | Structure (SMILES) | GI50 [nM]
10 | COc1cc2nc(-c3ccc(C(F)(F)F)cc3)cc(OCCCN3CCCC3)c2cc1OC | 1850

The compounds below were run on RXF 393 (assay: Growth inhibition of human RXF 393 cells incubated for 48 hrs by sulforhodamine B assay).
Format: functional
In short: as §1

Row | Structure (SMILES) | GI50 [nM]
11 | COc1cc2nc(-c3ccc(C(F)(F)F)cc3)cc(OCCCN3CCCC3)c2cc1OC | 1130

These compounds were tested on Hs-578T (assay: Growth inhibition of human HS-578T cells incubated for 48 hrs by sulforhodamine B assay).
Format: functional
In short: as §2

Row | Structure (SMILES) | GI50 [nM]
12 | COc1cc2nc(-c3ccc(C(F)(F)F)cc3)cc(OCCCN3CCCC3)c2cc1OC | 1740

The compounds below were run on SF-268 (assay: Growth inhibition of human SF-268 cells incubated for 48 hrs by sulforhodamine B assay).
Format: functional
In short: as §1

Row | Structure (SMILES) | GI50 [nM]
13 | COc1cc2nc(-c3ccc(C(F)(F)F)cc3)cc(OCCCN3CCCC3)c2cc1OC | 2390

These compounds were tested on HCT-29 (assay: Growth inhibition of human […] cells incubated for 48 hrs by sulforhodamine B assay).
Format: functional
In short: as §2

Row | Structure (SMILES) | GI50 [nM]
14 | COc1cc2nc(-c3ccc(C(F)(F)F)cc3)cc(OCCCN3CCCC3)c2cc1OC | 446

The compounds below were run on ACHN (assay: Growth inhibition of human ACHN cells incubated for 48 hrs by sulforhodamine B assay).
Format: functional
In short: as §2

Row | Structure (SMILES) | GI50 [nM]
15 | COc1cc2nc(-c3ccc(C(F)(F)F)cc3)cc(OCCCN3CCCC3)c2cc1OC | 812

The compounds below were run on MDA-MB-468 (assay: Growth inhibition of human MDA-MB-468 cells incubated for 48 hrs by sulforhodamine B assay).
Format: functional
In short: as §2

Row | Structure (SMILES) | GI50 [nM]
16 | COc1cc2nc(-c3ccc(C(F)(F)F)cc3)cc(OCCCN3CCCC3)c2cc1OC | 885

What follows are compounds tested on HL-60(TB) (assay: Growth inhibition of human HL-60(TB) cells incubated for 48 hrs by sulforhodamine B assay).
Format: functional
In short: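 NCI-60 five-dose screen. Cells in RPMI 1640 with 5% FBS and 2 mM L-glutamine were plated at 5000–40,000 cells/well and preincubated 24 h at 37 °C, 5% CO2. Drugs in DMSO were given at five serial 10-fold or ½-log dilutions for 48 h. Adherent cells fixed with 10% TCA (final); suspension cells fixed after settling. SRB stained; A515. GI50 from [(Ti-Tz)/(C-Tz)]x100 = 50.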

Row | Structure (SMILES) | GI50 [nM]
17 | COc1cc2nc(-c3ccc(C(F)(F)F)cc3)cc(OCCCN3CCCC3)c2cc1OC | 1840

Each compound was assayed on EKVX (assay: Growth inhibition of human EKVX cells incubated for 48 hrs by sulforhodamine B assay).
Format: functional
In short: as §2

Row | Structure (SMILES) | GI50 [nM]
18 | COc1cc2nc(-c3ccc(C(F)(F)F)cc3)cc(OCCCN3CCCC3)c2cc1OC | 982

What follows are compounds tested on LOX IMVI (assay: Growth inhibition of human LOX IMVI cells incubated for 48 hrs by sulforhodamine B assay).
Format: functional
In short: as §2

Row | Structure (SMILES) | GI50 [nM] | TGI [nM]
19 | COc1cc2nc(-c3ccc(C(F)(F)F)cc3)cc(OCCCN3CCCC3)c2cc1OC | 116 | 275

Each compound was assayed on KM12 (assay: Growth inhibition of human KM12 cells incubated for 48 hrs by sulforhodamine B assay).
Format: functional
In short: as §2

Row | Structure (SMILES) | GI50 [nM]
20 | COc1cc2nc(-c3ccc(C(F)(F)F)cc3)cc(OCCCN3CCCC3)c2cc1OC | 1340

The compounds below were run on NCI-H226 (assay: Growth inhibition of human NCI-H226 cells incubated for 48 hrs by sulforhodamine B assay).
Format: functional
In short: as §1

Row | Structure (SMILES) | GI50 [nM]
21 | COc1cc2nc(-c3ccc(C(F)(F)F)cc3)cc(OCCCN3CCCC3)c2cc1OC | 343
